Experimental data as given in ChEMBL document CHEMBL2429728, “Novel Macrocyclic Amidinoureas: Potent Non-Azole Antifungals Active against Wild-Type and Resistant Candida Species” (2013).
In brackets after ≈: the same amount, converted by molar mass.

What was measured:
Format in all cases: functional
Candida tropicalis [1] = experiment: Antifungal activity against Candida tropicalis ATCC 200956 after 24 hrs by visually and spectrophotometric analysis; settings: ATCC 200956, 24 h
Method in brief: (§1)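 Read-out is MIC90 in μg/mL, scored at 24 h both by eye and spectrophotometrically. The panel is Candida isolates that earlier reports describe as amphotericin B-resistant, with amphotericin B run alongside as the reference drug.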

Clavispora lusitaniae [2] = experiment: Antifungal activity against Candida lusitaniae ATCC 60247 after 24 hrs by visually and spectrophotometric analysis; settings: ATCC 60247, 24 h; method in brief: as §1
Clavispora lusitaniae [3] = experiment: Antifungal activity against Candida lusitaniae ATCC 24348 after 24 hrs by visually and spectrophotometric analysis; settings: ATCC 24348, 24 h; method in brief: as §1
Clavispora lusitaniae [4] = experiment: Antifungal activity against Candida lusitaniae ATCC 200953 after 24 hrs by visually and spectrophotometric analysis; method in brief: as §1
Clavispora lusitaniae [5] = experiment: Antifungal activity against Candida lusitaniae ATCC 200952 after 24 hrs by visually and spectrophotometric analysis; method in brief: as §1
Clavispora lusitaniae [6] = experiment: Antifungal activity against Candida lusitaniae ATCC 200951 after 24 hrs by visually and spectrophotometric analysis; method in brief: as §1
Clavispora lusitaniae [7] = experiment: Antifungal activity against Candida lusitaniae ATCC 200950 after 24 hrs by visually and spectrophotometric analysis; settings: ATCC 200950, 24 h; method in brief: as §1
Candida albicans [8] = experiment: Antifungal activity against Candida albicans ATCC 200955 after 24 hrs by visually and spectrophotometric analysis; settings: ATCC 200955, 24 h
Method in brief: (§2)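 Endpoint is MIC90, in μg/mL, read at 24 h by both visual inspection and spectrophotometry.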

Nakaseomyces glabratus [9] = experiment: Antifungal activity against fluconazole-resistant Candida glabrata DSY2271 increase expressing of CgCDR2 genes after 24 hrs by visually and spectrophotometric analysis; settings: DSY2271, 24 h; method in brief: as §2
Nakaseomyces glabratus [10] = experiment: Antifungal activity against fluconazole-resistant Candida glabrata DSY2254 increase expressing of CgCDR1 and CgCDR2 genes after 24 hrs by visually and spectrophotometric analysis; settings: DSY2254, 24 h; method in brief: as §2
Nakaseomyces glabratus [11] = experiment: Antifungal activity against fluconazole-resistant Candida glabrata DSY756 increase expressing of CgCDR1, CgCDR2, and CgSNQ2 genes after 24 hrs by visually and spectrophotometric analysis; settings: DSY756, 24 h; method in brief: as §2
Nakaseomyces glabratus [12] = experiment: Antifungal activity against fluconazole-resistant Candida glabrata DSY754 increase expressing of CgCDR1 gene after 24 hrs by visually and spectrophotometric analysis; settings: DSY754, 24 h; method in brief: as §2
Nakaseomyces glabratus [13] = experiment: Antifungal activity against fluconazole-resistant Candida glabrata DSY530 increase expressing of CgCDR1 gene after 24 hrs by visually and spectrophotometric analysis; settings: DSY530, 24 h; method in brief: as §2
Candida albicans [14] = experiment: Antifungal activity against fluconazole-resistant Candida albicans DSY751 harboring ERG11 gene mutant and increase expressing of MDR1 gene after 24 hrs by visually and spectrophotometric analysis; settings: DSY751, 24 h; method in brief: as §2
Candida albicans [15] = experiment: Antifungal activity against fluconazole-resistant Candida albicans DSY775 harboring ERG11 gene mutant and increase expressing of CDR1 and CDR2 genes after 24 hrs by visually and spectrophotometric analysis; settings: DSY775, 24 h; method in brief: as §2
Candida albicans [16] = experiment: Antifungal activity against fluconazole-resistant Candida albicans DSY735 expressing high level of CDR1 and CDR2 genes after 24 hrs by visually and spectrophotometric analysis; settings: DSY735, 24 h; method in brief: as §2
Candida albicans [17] = experiment: Antifungal activity against fluconazole-resistant Candida albicans DSY292 harboring ERG11 gene mutant and increase expressing of MDR1 gene after 24 hrs by visually and spectrophotometric analysis; settings: DSY292, 24 h; method in brief: as §2
Candida albicans [18] = experiment: Antifungal activity against fluconazole-resistant Candida albicans DSY348 harboring ERG11 gene mutant and increase expressing of CDR1 and CDR2 genes after 24 hrs by visually and spectrophotometric analysis; settings: DSY348, 24 h; method in brief: as §2
Candida albicans [19] = experiment: Antifungal activity against fluconazole-resistant Candida albicans DSY289 harboring ERG11 gene mutant and increase expressing of CDR1 and CDR2 genes after 24 hrs by visually and spectrophotometric analysis; settings: DSY289, 24 h; method in brief: as §2
Candida albicans [20] = experiment: Antifungal activity against fluconazole-resistant Candida albicans DSY296 harboring ERG11 gene mutant and increase expressing of CDR1 and CDR2 genes after 24 hrs by visually and spectrophotometric analysis; settings: DSY296, 24 h; method in brief: as §2
Candida albicans [21] = experiment: Antifungal activity against fluconazole-resistant Candida albicans DSY284 harboring ERG11 gene mutant and increase expressing of CDR1 and CDR2 genes after 24 hrs by visually and spectrophotometric analysis; settings: DSY284, 24 h; method in brief: as §2
Nakaseomyces glabratus [22] = experiment: Antifungal activity against wild type Candida glabrata after 24 hrs by visually and spectrophotometric analysis
Kluyveromyces marxianus = experiment: Antifungal activity against wild type Candida kefyr after 24 hrs by visually and spectrophotometric analysis
Candida tropicalis [23] = experiment: Antifungal activity against wild type Candida tropicalis after 24 hrs by visually and spectrophotometric analysis
Candida parapsilosis = experiment: Antifungal activity against wild type Candida parapsilosis ATCC 34136 after 24 hrs by visually and spectrophotometric analysis; settings: Lodderomyces parapsilosis, ATCC 34136, 24 h
Pichia kudriavzevii = experiment: Antifungal activity against wild type Candida krusei ATCC 14243 after 24 hrs by visually and spectrophotometric analysis; settings: ATCC 14243, 24 h
[24] = system: Meyerozyma guilliermondii; experiment: Antifungal activity against wild type Candida guilliermondii after 24 hrs by visually and spectrophotometric analysis
Candida albicans [25] = experiment: Antifungal activity against wild type Candida albicans ATCC 60193 after 24 hrs by visually and spectrophotometric analysis; settings: ATCC 60193, 24 h

| Compound | MIC90 (Candida tropicalis [1]) | MIC90 (Nakaseomyces glabratus [9]) | MIC90 (Nakaseomyces glabratus [10]) | MIC90 (Nakaseomyces glabratus [11]) | MIC90 (Nakaseomyces glabratus [12]) | MIC90 (Nakaseomyces glabratus [13]) | MIC90 (Candida albicans [15]) | MIC90 (Candida albicans [16]) | MIC90 (Candida albicans [17]) | MIC90 (Candida albicans [18]) | MIC90 (Candida albicans [19]) | MIC90 (Candida albicans [20]) | MIC90 (Candida albicans [21]) | MIC90 (Nakaseomyces glabratus [22]) | MIC90 (Kluyveromyces marxianus) | MIC90 (Candida tropicalis [23]) | MIC90 (Candida parapsilosis) | MIC90 (Pichia kudriavzevii) | MIC90 [24] | MIC90 (Candida albicans [25]) | other results |
| --- | --- | --- | --- | --- | --- | --- | --- | --- | --- | --- | --- | --- | --- | --- | --- | --- | --- | --- | --- | --- | --- |
| C/C=C/CNC(=N)NCCCCCCCCN1CCCCCOC(=O)CCNC(=N)NC1=O.O=C(O)C(F)(F)F | 16 µg/mL | 32 µg/mL | 64 µg/mL | 64 µg/mL | 32 µg/mL | 32 µg/mL | 16 µg/mL | 16 µg/mL | 16 µg/mL | 8 µg/mL | 8 µg/mL | 16 µg/mL | 8 µg/mL | 32 µg/mL | 16 µg/mL | 16 µg/mL | 8 µg/mL | 32 µg/mL | 8 µg/mL | 16 µg/mL | MIC90 (Clavispora lusitaniae [2]): 4 µg/mL; MIC90 (Clavispora lusitaniae [3]): 8 µg/mL; MIC90 (Clavispora lusitaniae [4]): 8 µg/mL; MIC90 (Clavispora lusitaniae [5]): 4 µg/mL; MIC90 (Clavispora lusitaniae [6]): 4 µg/mL; MIC90 (Clavispora lusitaniae [7]): 8 µg/mL; MIC90 (Candida albicans [8]): 4 µg/mL; MIC90 (Candida albicans [14]): 16 µg/mL |
| C/C=C/CNC(=N)NCCCCCCCCN1CCCCCOc2ccccc2CNC(=N)NC1=O.O=C(O)C(F)(F)F | 4 µg/mL | 8 µg/mL | 16 µg/mL | 8 µg/mL | 16 µg/mL | 8 µg/mL | 4 µg/mL | 2 µg/mL | 4 µg/mL | 2 µg/mL | 2 µg/mL | 4 µg/mL | 2 µg/mL | 8 µg/mL | 4 µg/mL | 2 µg/mL | 2 µg/mL | 8 µg/mL | 2 µg/mL | 4 µg/mL | MIC90 (Clavispora lusitaniae [2]): 4 µg/mL; MIC90 (Clavispora lusitaniae [3]): 2 µg/mL; MIC90 (Clavispora lusitaniae [4]): 4 µg/mL; MIC90 (Clavispora lusitaniae [5]): 2 µg/mL; MIC90 (Clavispora lusitaniae [6]): 2 µg/mL; MIC90 (Clavispora lusitaniae [7]): 2 µg/mL; MIC90 (Candida albicans [8]): 1 µg/mL; MIC90 (Candida albicans [14]): 4 µg/mL |
| C=CCNC(=N)NCCCCCCCCN1CCCCCCCCNC(=N)NC1=O.O=C(O)C(F)(F)F | 1 µg/mL | 32 µg/mL | 32 µg/mL | 16 µg/mL | 32 µg/mL | 16 µg/mL | 2 µg/mL | 1 µg/mL | 2 µg/mL | 1 µg/mL | 1 µg/mL | 2 µg/mL | 1 µg/mL | 32 µg/mL | 4 µg/mL | 0.5 µg/mL | 4 µg/mL | 0.5 µg/mL | 2 µg/mL | 1 µg/mL | MIC90 (Clavispora lusitaniae [2]): 2 µg/mL; MIC90 (Clavispora lusitaniae [3]): 1 µg/mL; MIC90 (Clavispora lusitaniae [4]): 4 µg/mL; MIC90 (Clavispora lusitaniae [5]): 2 µg/mL; MIC90 (Clavispora lusitaniae [6]): 2 µg/mL; MIC90 (Clavispora lusitaniae [7]): 2 µg/mL; MIC90 (Candida albicans [8]): 1 µg/mL |
| OC(Cn1cncn1)(Cn1cncn1)c1ccc(F)cc1F [FLUCONAZOLE] |  | 64 µg/mL (≈ 209 µM) | 128 µg/mL (≈ 418 µM) | 128 µg/mL (≈ 418 µM) | 64 µg/mL (≈ 209 µM) | 64 µg/mL (≈ 209 µM) | 128 µg/mL (≈ 418 µM) | 64 µg/mL (≈ 209 µM) | 64 µg/mL (≈ 209 µM) | 32 µg/mL (≈ 104 µM) | 256 µg/mL (≈ 836 µM) | 128 µg/mL (≈ 418 µM) | 256 µg/mL (≈ 836 µM) | 16 µg/mL (≈ 52.2 µM) | 1 µg/mL (≈ 3.27 µM) | 2 µg/mL (≈ 6.53 µM) | 0.5 µg/mL (≈ 1.63 µM) | 256 µg/mL (≈ 836 µM) | 4 µg/mL (≈ 13.1 µM) | 2 µg/mL (≈ 6.53 µM) | MIC90 (Candida albicans [14]): 256 µg/mL (≈ 836 µM) |
| C/C=C/CNC(=N)NCCCCCCCCN1CCCCCCOc2ccccc2CNC(=N)NC1=O.O=C(O)C(F)(F)F | 10 µg/mL | 36 µg/mL | 40 µg/mL | 36 µg/mL | 40 µg/mL | 36 µg/mL | 10 µg/mL | 5 µg/mL | 10 µg/mL | 5 µg/mL | 5 µg/mL | 10 µg/mL | 9 µg/mL | 16 µg/mL | 2 µg/mL | 1 µg/mL | 2 µg/mL | 4 µg/mL | 2 µg/mL | 4 µg/mL | MIC90 (Clavispora lusitaniae [2]): 5 µg/mL; MIC90 (Clavispora lusitaniae [3]): 5 µg/mL; MIC90 (Clavispora lusitaniae [4]): 5 µg/mL; MIC90 (Clavispora lusitaniae [5]): 5 µg/mL; MIC90 (Clavispora lusitaniae [6]): 5 µg/mL; MIC90 (Clavispora lusitaniae [7]): 5 µg/mL; MIC90 (Candida albicans [8]): 5 µg/mL; MIC90 (Candida albicans [14]): 10 µg/mL |
| N=C(NCCCCCCCCN1CCCCCCCCNC(=N)NC1=O)NCC1CC1.O=C(O)C(F)(F)F | 2 µg/mL | 16 µg/mL | 32 µg/mL | 16 µg/mL | 16 µg/mL | 16 µg/mL | 2 µg/mL | 1 µg/mL | 2 µg/mL | 2 µg/mL | 1 µg/mL | 2 µg/mL | 1 µg/mL | 16 µg/mL | 4 µg/mL | 0.5 µg/mL | 2 µg/mL | 4 µg/mL | 2 µg/mL | 1 µg/mL | MIC90 (Clavispora lusitaniae [2]): 4 µg/mL; MIC90 (Clavispora lusitaniae [3]): 2 µg/mL; MIC90 (Clavispora lusitaniae [4]): 2 µg/mL; MIC90 (Clavispora lusitaniae [5]): 1 µg/mL; MIC90 (Clavispora lusitaniae [6]): 2 µg/mL; MIC90 (Clavispora lusitaniae [7]): 4 µg/mL; MIC90 (Candida albicans [8]): 1 µg/mL; MIC90 (Candida albicans [14]): 2 µg/mL |
